From ChEMBL document CHEMBL1828575, “Design, synthesis and antiproliferative activities of biarylolefins based on polyhydroxylated and carbohydrate scaffolds” (Eur J Med Chem, 2011)

Experiments:
Format in all cases: functional
CAKI-1 = experiment: Antitumor activity against human Caki1 cells after 48 hrs by SRB assay; details: CAKI-1, 48 h
Outline: (§1)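 NCI60 panel in RPMI 1640 with 5% FBS and 2 mM L-glutamine. Cells were plated at 5000–40,000/well by doubling time, held 24 h, then time-zero plates were TCA-fixed. Five concentrations (10-fold or half-log dilutions of DMSO stocks) were applied for 48 h at 37 °C, 5% CO2. Cells were fixed with cold TCA (10% final adherent, 16% suspension) and stained with 0.4% SRB. Bound dye was dissolved in 10 mM Tris and read at 515 nm. GI50, TGI and LC50 were calculated per line.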

NCI-H322M [1] = experiment: Antitumor activity against human NCI-H322M cells after 48 hrs by SRB assay; outline: as §1
DU-145 [2] = experiment: Cytotoxicity against human DU145 cells assessed as cellular growth at 10 uM after 48 hrs by SRB assay
Outline: (§2)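 NCI60 single-dose screen of cells in RPMI 1640 with 5% FBS and 2 mM L-glutamine, preincubated 24 h at 37 °C, 5% CO₂. Cells were then exposed 48 h to compound added from DMSO stock. TCA-fixed, stained with 0.4% SRB in 1% acetic acid, dye solubilised in 10 mM Tris base and read at 515 nm. Growth is given as percent of untreated control.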

NCI-H322M [3] = experiment: Cytotoxicity against human NCI-H322M cells assessed as cellular growth at 10 uM after 48 hrs by SRB assay
Outline: (§3)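 NCI-60 panel lines grown in RPMI 1640 with 5% FBS and 2 mM L-glutamine. Plated at 5000–40,000 cells/well and preincubated 24 h at 37 °C, 5% CO₂, with time-zero plates fixed in TCA. Compounds, dissolved in DMSO and diluted in medium, were applied for 48 h. Cells were TCA-fixed (10% final for adherent, 16% for suspension) and stained with 0.4% SRB in 1% acetic acid. Dye was solubilised in 10 mM Tris base and read at 515 nm; growth was expressed as a percentage of untreated control.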

A549 = experiment: Cytotoxicity against human A549 cells assessed as cellular growth at 10 uM after 48 hrs by SRB assay; outline: as §2
DU-145 [4] = experiment: Antitumor activity against human DU145 cells after 48 hrs by SRB assay; details: DU-145, 48 h; outline: as §1
U-251 = experiment: Antitumor activity against human U251 cells after 48 hrs by SRB assay; details: U-251, 48 h
Outline: (§4)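 NCI60 panel cells grown in RPMI 1640 with 5% FBS and 2 mM L-glutamine, plated at 5000–40,000 cells/well and preincubated 24 h at 37 °C, 5% CO₂. Compound was added from DMSO at five concentrations, 10-fold or 1/2 log dilutions, then incubated 48 h.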

LOX IMVI = experiment: Antitumor activity against human LOXIMVI cells after 48 hrs by SRB assay; outline: as §1
K562 = experiment: Cytotoxicity against human K562 cells assessed as cellular growth at 10 uM after 48 hrs by SRB assay; outline: as §2
KM12 = experiment: Antitumor activity against human KM12 cells after 48 hrs by SRB assay; details: KM12, 48 h; outline: as §1
OVCAR-8 = experiment: Antitumor activity against human OVCAR8 cells after 48 hrs by SRB assay; details: OVCAR-8, 48 h; outline: as §1
SR [5] = experiment: Cytotoxicity against human SR cells assessed as cellular growth at 10 uM after 48 hrs by SRB assay; outline: as §3
BT-549 = experiment: Cytotoxicity against human BT549 cells assessed as cellular growth at 10 uM after 48 hrs by SRB assay; outline: as §2
SK-MEL-5 = experiment: Antitumor activity against human SK-MEL-5 cells after 48 hrs by SRB assay; details: SK-MEL-5, 48 h; outline: as §4
COLO 205 = experiment: Antitumor activity against human COLO205 cells after 48 hrs by SRB assay; details: COLO 205, 48 h; outline: as §1
OVCAR-5 = experiment: Cytotoxicity against human OVCAR5 cells assessed as cellular growth at 10 uM after 48 hrs by SRB assay; outline: as §3
[6] = Cytotoxicity against human NCI60 cells assessed as cellular growth at 10 uM after 48 hrs by SRB assay relative to untreated control; outline: as §3
HOP-62 = experiment: Antitumor activity against human HOP62 cells after 48 hrs by SRB assay; details: HOP-62, 48 h; outline: as §1
SR [7] = experiment: Antitumor activity against human SR cells after 48 hrs by SRB assay; outline: as §4
HL-60(TB) = experiment: Cytotoxicity against human HL-60(TB) cells assessed as cellular growth at 10 uM after 48 hrs by SRB assay
MOLT-4 = experiment: Antitumor activity against human MOLT4 cells after 48 hrs by SRB assay; details: MOLT-4, 48 h; outline: as §1
MDA-MB-468 = experiment: Antitumor activity against human MDA-MB-468 cells after 48 hrs by SRB assay; details: MDA-MB-468, 48 h; outline: as §1
TK-10 = experiment: Antitumor activity against human TK10 cells after 48 hrs by SRB assay; details: TK-10, 48 h; outline: as §4
[8] = read-out: LC50 (the source's name)
[9] = read-out: pLC50 (the source's name) (converted)

COc1ccc(/C(=C2\O[C@@H]([C@H]3COC(C)(C)O3)[C@H]3OC(C)(C)O[C@@H]23)c2cc(OC)c(OC)c(OC)c2)cc1O
GI50 (CAKI-1; read-out: GI50): 14.6 µM | CC50 (CAKI-1; [8]): > 100 µM | TGI (CAKI-1; read-out: TGI): 42.2 µM | GI50 (CAKI-1; read-out: pGI50 (converted)): 14.8 µM | CC50 (CAKI-1; [9]): > 100 µM | TGI (CAKI-1; read-out: pTGI (converted)): 42.7 µM | GI50 (NCI-H322M [1]; read-out: GI50): 9.6 µM | CC50 (NCI-H322M [1]; [8]): > 100 µM | TGI (NCI-H322M [1]; read-out: TGI): > 100 µM | GI50 (NCI-H322M [1]; read-out: pGI50 (converted)): 9.55 µM | CC50 (NCI-H322M [1]; [9]): > 100 µM | TGI (NCI-H322M [1]; read-out: pTGI): > 100 µM | Activity (DU-145 [2]): 45.59% | Activity (NCI-H322M [3]): 91.51% | Activity (A549): 80.05% | GI50 (DU-145 [4]; read-out: GI50): 3.93 µM | CC50 (DU-145 [4]; [8]): > 100 µM | TGI (DU-145 [4]; read-out: TGI): > 100 µM | GI50 (DU-145 [4]; read-out: pGI50 (converted)): 3.89 µM | CC50 (DU-145 [4]; [9]): > 100 µM | TGI (DU-145 [4]; read-out: pTGI (converted)): > 100 µM | GI50 (U-251): 3.12 µM | TGI (U-251): 11.8 µM | CC50 (U-251; [8]): > 100 µM | GI50 (LOX IMVI): 3.39 µM | TGI (LOX IMVI): 19.8 µM | CC50 (LOX IMVI; [8]): > 100 µM | Activity (K562): 10.18% | GI50 (KM12): 4.1 µM | LC50 (KM12): 72.9 µM | TGI (KM12): 17.8 µM | GI50 (OVCAR-8; read-out: GI50): 6.56 µM | CC50 (OVCAR-8; [8]): > 100 µM | TGI (OVCAR-8; read-out: TGI): > 100 µM | GI50 (OVCAR-8; read-out: pGI50 (converted)): 8.51 µM | CC50 (OVCAR-8; [9]): > 100 µM | TGI (OVCAR-8; read-out: pTGI): > 100 µM | Activity (SR [5]): -13.6% | Activity (BT-549): 67.52% | GI50 (SK-MEL-5): 4.07 µM | LC50 (SK-MEL-5): 51.4 µM | TGI (SK-MEL-5): 15.4 µM | GI50 (COLO 205; read-out: GI50): 27.3 µM | CC50 (COLO 205; [8]): > 100 µM | TGI (COLO 205; read-out: TGI): 63.7 µM | GI50 (COLO 205; read-out: pGI50 (converted)): 27.5 µM | CC50 (COLO 205; [9]): > 100 µM | TGI (COLO 205; read-out: pTGI (converted)): 63.1 µM | Activity (OVCAR-5): 92.89% | Activity [6]: 66% | GI50 (HOP-62): 10.9 µM | TGI (HOP-62): 34.7 µM | CC50 (HOP-62; [8]): > 100 µM | GI50 (SR [7]; read-out: GI50): 6.1 µM | CC50 (SR [7]; [8]): > 100 µM | TGI (SR [7]; read-out: TGI): > 100 µM | GI50 (SR [7]; read-out: pGI50 (converted)): 6.17 µM | CC50 (SR [7]; [9]): > 100 µM | TGI (SR [7]; read-out: pTGI): > 100 µM | Activity (HL-60(TB)): -0.37% | LC50 (concentration killing 50% of cells) (MOLT-4): > 100 µM | GI50 (MOLT-4; read-out: GI50): 24.2 µM | TGI (MOLT-4; read-out: TGI): > 100 µM | GI50 (MOLT-4; read-out: pGI50 (converted)): 24 µM | CC50 (MOLT-4; [9]): > 100 µM | TGI (MOLT-4; read-out: pTGI): > 100 µM | GI50 (MDA-MB-468; read-out: GI50): 17.8 µM | CC50 (MDA-MB-468; [8]): > 100 µM | TGI (MDA-MB-468; read-out: TGI): 63.6 µM | GI50 (MDA-MB-468; read-out: pGI50 (converted)): 25.7 µM | CC50 (MDA-MB-468; [9]): > 100 µM | TGI (MDA-MB-468; read-out: pTGI (converted)): 63.1 µM | GI50 (TK-10; read-out: GI50): 3.66 µM | CC50 (TK-10; [8]): > 100 µM | TGI (TK-10; read-out: TGI): 86.3 µM | GI50 (TK-10; read-out: pGI50 (converted)): 36.3 µM | CC50 (TK-10; [9]): > 100 µM | TGI (TK-10; read-out: pTGI (converted)): 87.1 µM
